In ChEMBL document CHEMBL4513216, “Probing the Open Global Health Chemical Diversity Library for Multistage-Active Starting Points for Next-Generation Antimalarials” (ACS Infect Dis, 2020) one finds cytotoxicity data, which are given here for 39 molecules.

Each structure is given as a SMILES string.

The data set can be described thus: Toxicity liver stage against HepG2, at 10uM. It is filed as cell-based. Also on record: test concentration 10 uM, cell line HepG2-A16-CD81EGFP. As to conditions: human, HepG2-A16-CD81EGFP cells; read-out: INHIBITION
An outline of the steps:
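Uninfected HepG2-A16-CD81EGFP cells, 3 × 10^3 per well, 1536-well, plated on prespotted compound at 10 μM final, parasite-free screening media added to match infected plates; puromycin 10 μM positive, DMSO 0.5% negative; run in parallel with 48 h PbLuc assay at 37 °C, 5% CO2; viability by CellTiter-Glo luminescence, normalized to controls.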
`OC[C@@H]1[C@H]2CN(c3ccccn3)CCN2C[C@H]1c1ccccc1`: the cytotoxicity at 10 µM is -8.43%.
Consider `O=C(NCc1nc2ccccc2[nH]1)c1cc2n(n1)CCCO2`, for which the cytotoxicity at 10 µM was -5.43%.
For `O=C(c1ccccn1)N1CCC(Oc2ncccc2Cl)CC1`, the cytotoxicity at 10 µM stood at 3.07%.
As to `CCS(=O)(=O)N1C[C@H]2CN(Cc3cccc(C)c3)C(=O)[C@H]2C1`, the cytotoxicity at 10 µM came out at 2.9%.
As for `COCCN1Cc2ccccc2C2(CCN(C(=O)c3ccno3)CC2)C1`, the cytotoxicity at 10 µM was determined as 5.58%.
As for `O=c1ccc(-c2cccs2)nn1CN1CCOCC1`, the cytotoxicity at 10 µM came to 5.68%.
On to `CC1(c2nccs2)CCN(C(=O)CC2CCOCC2)CC1`, for which the cytotoxicity at 10 µM was -0.29%.
Under `Cc1csc2c(C3CCCN(C(=O)CCCn4cncn4)C3)nc(C)n12` (centres undefined) stands 7.69%; under `O=C(O)c1ccccc1-n1cnc(CN2CCc3ccccc32)c1`, 11.7%.
For the molecule `CSc1ncc(C(=O)N(C)C(C)Cc2ccccn2)cn1` (centres undefined), the cytotoxicity at 10 µM came out at 15.9%.
For the molecule `CNC(=O)c1cccc(CC2COCCN(Cc3ccc(C)o3)C2)n1` (centres undefined), the cytotoxicity at 10 µM worked out at 0.166%.
On to `CC(NCCCN1CCCC1=O)c1cc(Br)ccc1O` (centres undefined), for which the cytotoxicity at 10 µM is -1.41%.
Turning to `CC(C)c1noc(CCC(=O)N2CCCC(n3ccnc3)C2)n1` (centres undefined), the cytotoxicity at 10 µM came to 5.58%.
Take `Cc1nc2c(c(C)c1CC(=O)Nc1ccnn1C(C)C)c(=O)[nH]n2C`: the cytotoxicity at 10 µM was determined as 13%.
`CN(Cc1ccco1)Cc1ccccc1CNC(=O)c1c[nH]nn1`: the cytotoxicity at 10 µM was -2.89%.
For the molecule `Cc1cccc2nc(CSCc3nnnn3C(C)C)cn12`, the cytotoxicity at 10 µM was found to be 1.24%.
For the molecule `CC(=O)N1CCN(C2CCCCc3ccccc32)CC1` (centres undefined), the cytotoxicity at 10 µM is -46.3%.
As to `Cc1ccnc(NC(=O)CSCc2cccnc2)c1`, the cytotoxicity at 10 µM is -42.2%.
On to `O=C1CC(NS(=O)(=O)N2CCOCC2)CN1Cc1ccccc1` (centres undefined), for which the cytotoxicity at 10 µM worked out at 4.19%.
As to `CSC(C)(C)CNC(=O)NCC[S+]([O-])c1ccccc1` (centres undefined), the cytotoxicity at 10 µM amounted to 15.5%.
Consider `Cc1nc(C(=O)N2CCN(C(C)c3ccccc3F)CC2)cs1` (centres undefined), for which the cytotoxicity at 10 µM was -0.462%.
For the molecule `COc1cccc(CC(=O)N2CC[C@@H]3CN(C)S(=O)(=O)[C@@H]3CC2)c1`, the cytotoxicity at 10 µM is -2.36%.
As for `CC(=O)N1CC[C@H]2OCC[C@@H](C(=O)Nc3cccnc3C)[C@@H]2C1`, the cytotoxicity at 10 µM was determined as 11.3%.
Consider `COC[C@@H]1CC[C@H]2[C@H](CCN2S(=O)(=O)c2ccc(C)cc2)O1`, for which the cytotoxicity at 10 µM is -1.05%.
The same measure for `CSc1ncc(CN(C)C(C)c2cccnc2)cn1` (centres undefined): 2.1%; for `COc1cccc(CC(=O)N2CCCN(c3ccnc(C)c3)CC2)c1`: -7.06%.
As to `CN1CCN(C(=O)N2CCC3(CCCN(C4CCOCC4)C3=O)C2)CC1` (centres undefined), the cytotoxicity at 10 µM is -129%.
For the molecule `CN1CCN(CC(C)(C)C)CC1CCO` (centres undefined), the cytotoxicity at 10 µM is 1.88%.
The same measure for `Cc1nc(N(C)C)nc(N(C)Cc2cnccn2)c1C`: 3.4%.
On to `Cc1nccn1CCN(C)c1nc(-c2cccnc2)nc2c1CCNC2`, for which the cytotoxicity at 10 µM was -21.2%.
With `NC(=O)CCC(=O)N1CCc2[nH]nc(-c3ccc4c(c3)OCO4)c2C1`, the cytotoxicity at 10 µM was -142%.
`Cc1ccncc1C(=O)N1CC[C@@]2(O)CCN(C3CCCCC3)C[C@H]2C1`: the cytotoxicity at 10 µM is -125%.
As for `CCCSCC(=O)N1CCN(c2ccc(C)cc2)CC1C` (centres undefined), the cytotoxicity at 10 µM is -165%.
For `O=C1CC2(CCN(C(=O)c3csc(-c4ccccc4)n3)C2)C(=O)N1` (centres undefined), the cytotoxicity at 10 µM was -1.25%.
The same measure for `Cc1cc2occ(CC(=O)N3CCC4(CCCN(C)C4=O)C3)c2cc1Cl` (centres undefined): -4.03%.
Under `CC(C)=CCN1CCN(Cc2ncc[nH]2)[C@H]2CS(=O)(=O)C[C@H]21` stands 5.44%; under `N#Cc1cccnc1N1CCC(C2CCCCCN2C(=O)C2CC2)CC1` (centres undefined), 1.95%; under `CCN1CCN(C)C(=O)C12CCN(Cc1csc(C)n1)CC2`, 1.53%.
As for `CN1CCN(Cc2cnc3n2CCN(Cc2cccnc2)CC3)CC1`, the cytotoxicity at 10 µM was 6.26%.
